From PubChem BioAssay
MEKK3 PB1 HTS: raises or lowers MEK5 binding to the human MEKK3 PB1 domain | Q99759 | bead-based flow cytometry, Alexa488-MEK5 binding to MEKK3; actives lie on both sides; 0 = blocked by unlabeled MEK5, 100 = vehicle | binding response (% of control), % at 10 µM | 290,000 tested, 1.4% active | AID 1529;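 active = binding response more than 3 SD above or below the average of its plate-row segment, actives on both sides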;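 also: Alexa488 bead fluorescence after subtracting the streptavidin-only scavenger bead signal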
Target sequence (Q99759 whole entry, looked up, the tested form may be a part): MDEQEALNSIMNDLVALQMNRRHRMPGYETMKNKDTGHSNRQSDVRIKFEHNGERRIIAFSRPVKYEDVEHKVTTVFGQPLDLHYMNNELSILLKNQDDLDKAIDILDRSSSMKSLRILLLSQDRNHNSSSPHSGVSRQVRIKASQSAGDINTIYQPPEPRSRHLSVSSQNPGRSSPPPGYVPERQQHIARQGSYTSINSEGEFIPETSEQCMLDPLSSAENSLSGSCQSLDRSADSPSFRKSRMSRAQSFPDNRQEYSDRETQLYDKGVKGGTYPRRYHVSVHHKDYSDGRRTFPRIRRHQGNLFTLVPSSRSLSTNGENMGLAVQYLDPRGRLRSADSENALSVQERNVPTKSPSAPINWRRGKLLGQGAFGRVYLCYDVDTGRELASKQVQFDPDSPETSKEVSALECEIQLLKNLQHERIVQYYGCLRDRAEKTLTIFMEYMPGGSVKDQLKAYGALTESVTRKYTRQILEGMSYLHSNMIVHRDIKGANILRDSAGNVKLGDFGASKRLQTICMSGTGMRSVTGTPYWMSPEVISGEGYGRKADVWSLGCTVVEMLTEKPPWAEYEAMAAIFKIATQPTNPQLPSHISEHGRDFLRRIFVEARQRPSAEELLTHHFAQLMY
MEKK2 mut-MEK5: signal of MEK5 binding to mutant human MEKK2 PB1 domain; 290,000 tested, 0.35% active; bead flow cytometry, Alexa488-MEK5 binding to MEKK2 mutant; percent response, % at 10 µM; in the data active = percent response above about 24%, passing the limit was not always enough
GSK3 alpha inh: blocks human GSK-3 alpha kinase; P49840; ADP-Glo luminescence, 60 min; inhibition, % at 10 µM; 320,000 tested, 0.1% active; AID 2650;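 active = more than half of replicates show inhibition above 20%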;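 also: GST-tagged GSK-3 alpha with peptide substrate and 25 µM ATP; 0% = DMSO neutral wells and 100% = GW8510 positive control wells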
STK33 kinase inh: blocks human STK33 kinase activity | 320,000 tested, 0.073% active | AID 2661 | inhibition, % at 10 µM | Q9BYT3 | purified STK33, MBP phosphorylation, ADP-Glo luminescence;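 active = inhibition at or above 25%, using the most active replicate where run in duplicate; inactive = inhibition below 25%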
MEKK2 WT-MEK5: raises or lowers MEK5 binding to wildtype human MEKK2 PB1 domain | Q9Y2U5 | bead flow cytometry, Alexa488-MEK5 binding to MEKK2 WT; actives lie on both sides | binding response (% of control), % at 10 µM | 290,000 tested, 1.1% active; in the data active = binding response below about 67% or above about 130%
GSK3B inh: human GSK3beta kinase inhibition | P49841 | GST-GSK3beta kinase, ADP-Glo luminescence, 60 min; hits give low values | activity score (negative = inhibition), % at 10 µM | 300,000 tested, 0.038% active | AID 2097;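 active = more than half of replicate wells score below -50%, meaning over 50% inhibition versus plate controls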;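 also: 0% = median DMSO wells and -100% = median GW8510 positive control wells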
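Test system – GST-tagged human GSK3beta kinase, cell-free · Incubation – 60 min enzyme reaction, room temperature · Signal – ADP-Glo luminescence · Also added – peptide substrate and ATP at 25 µM · Controls – DMSO neutral wells and GW8510 at 20 µM as positive · Buffer or medium – Tris/MgCl2 kinase buffer · Measure – Luminescence-derived activity versus plate DMSO and GW8510 wells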
MEKK2wt confirm: raises or lowers MEK5 binding to wildtype human MEKK2, retest. AID 1892. shares compounds with MEKK3 PB1 HTS. 5,900 tested, 2.4% active. bead flow cytometry, Alexa488-MEK5 binding to MEKK2 WT; actives lie on both sides. binding response (% of control), % at 10 µM; in the data active = binding response below about 16% or above about 210%; inactive = in between
MEKK2mut confirm: signal of MEK5 binding to mutant human MEKK2, retest; bead flow cytometry, Alexa488-MEK5 binding to MEKK2 mutant; 5,900 tested, 2% active; shares compounds with MEKK3 PB1 HTS; percent response, % at 10 µM; in the data active = percent response mostly above about 71%, no sharp cut-off; inactive = mostly below about 38%;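 also: higher means compound restores mutant binding toward wildtype level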
MEKK3 confirm: confirmation of inhibitors of MEK5 binding to human MEKK3; 5,900 tested, 1.8% active; binding response (% of control), % at 10 µM; bead flow cytometry, Alexa488-MEK5 binding to MEKK3; hits give low values; shares compounds with MEKK3 PB1 HTS; AID 1894;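 active = binding response below 72% of control, or above a set upper limit, though filed actives all read lower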;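 also: 100% = DMSO only wells and 0% = binding blocked by excess unlabeled MEK5; lower values mean stronger disruption of MEK5 binding to MEKK3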
Numbers without * were called inactive; · = no result given; [ ] = dose if it differs, or a comment. An excerpt weighted towards active compounds, which were near 2.1% of everything screened.

SMILES	MEKK3 PB1 HTS	MEKK2 mut-MEK5	GSK3 alpha inh	STK33 kinase inh	MEKK2 WT-MEK5	GSK3B inh	MEKK2wt confirm	MEKK2mut confirm	MEKK3 confirm
CCOc1ncccc1C(=O)OCC(=O)Nc1ccc(C)c(S(=O)(=O)N(C)C)c1	73*[inhibitor]	-10	4	0	82	-3	100	2	99
COc1ccc2c(c1)c(C(=O)N/N=C/c1ccc(Cl)cc1)c(C)n2C	98	-2	3	-1	95	4	·	·	·
Cc1ccc(C2=NN(S(=O)(=O)c3ccccc3)C(c3ccccc3O)C2)cc1 (stereo not given)	14*[inhibitor]	161*	·	·	·	-2	88	-7	88
CC(C)(C)n1cnc2cc(NCc3ccc(Br)cc3)ccc21	112	20	-1	0	137*	1	145	35	105
Cc1cc2cc(CNC(=S)NCc3ccccc3)ccc2n1C	97	-9	2	0	98	-1	·	·	·
COc1cc(/C=C(\C#N)c2nc3ccc(C)cc3[nH]2)c([N+](=O)[O-])cc1OC	104	3	-1	-1	104	-1	·	·	·
O=C(NCc1ccccc1)C1Cc2ccccc2CN1C(=O)c1ccco1 (stereo not given)	100	-11	-1	1	97	2	·	·	·
Cn1c(=N)n(CC(=O)c2ccc(Br)cc2)c2ccccc21	·	·	0	-1	·	-2	·	·	·
CCOC(=O)/C=C/c1nc(C(=O)OCC)c(C)c(=O)[nH]1	75*[inhibitor]	-4	-1	0	98	3	97	-2	94
S=C(NCCC(c1ccccc1)c1ccccc1)Nc1cccc(Cl)c1	95	32*	16	-2	5.0*	-4	105	-5	102
COc1ccc(NC(=O)c2cc(C)nc3ccccc23)c(OC)c1	100	-2	-1	-1	93	-2	·	·	·
CCCCNCc1cc(Br)c(OCc2cccs2)c(OC)c1	95	21	-2	0	136*	0	123	8	100
O=C(Nc1ccc(N2CCOCC2)c(Cl)c1)c1cccnc1	101	2	3	-1	98	2	·	·	·
CC1CCC(C(C)C)C(OCC[N+](C)(C)C)C1 (stereo not given)	143*	1	-2	-1	111	-5	101	0	102
OC(CNCCC(c1ccccc1)c1ccccc1)COc1ccccc1 (stereo not given)	109	142*	-1	0	313*	3	115	5	105
CCOC(=O)n1c(O)c(N=NC(N)=S)c2cc(C)ccc21	68*[inhibitor]	-20	-5	-1	69	4	104	2	103
O=C(NCCOc1ccccc1)c1cc(S(=O)(=O)N2CCOCC2)ccc1F	100	2	·	·	102	-1	·	·	·
COc1ccc(NC(=O)c2cc(S(=O)(=O)N3CCOCC3)cs2)cc1	105	7	-2	-1	107	6	·	·	·
CCN(c1cccc(C)c1)S(=O)(=O)c1ccc2c(c1)CCN2C(C)=O	1.0*[inhibitor]	-10	-2	0	-1.0*[inhibitor]	-2	101	-4	103
COc1cc(-c2nc3n(n2)C(c2ccncc2)C(C(N)=O)=C(C)N3)cc(OC)c1OC (stereo not given)	122*	5	1	1	114	-3	57	-20	85
CC(=O)Nc1ccc(NC(=O)c2c([N+](=O)[O-])c(C(C)(C)C)nn2C)cc1	94	-5	0	-2	97	2	·	·	·
Cc1nn(Cc2nnc(SCC(=O)Nc3ccc(Cl)cc3)n2C)c(C)c1[N+](=O)[O-]	98	-1	10	-1	97	1	·	·	·
Cc1ccc(OCCN2CCN(C(=O)CCC(=O)Nc3nnc(CC(C)C)s3)CC2)cc1	96	-15	0	-2	93	-10	·	·	·
